According to ChEMBL document CHEMBL1155784, “Aromatic 2-chloroethyl urea derivatives and bioisosteres. Part 2: Cytocidal activity and effects on the nuclear translocation of thioredoxin-1, and the cell cycle progression” (2008):
Calls of active or inactive are those of the source. The calls are words filed in the database; no cut-off is given here.

Experiments:
M21 [1] = assay: Inhibition of nuclear translocation of thioredoxin 1 in human M21 cells at 50 uM after 18 hrs by immunocytochemistry; type: functional, cell-based
Summary of the method: (§1)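 M21 cells seeded on fibronectin-coated coverslips, held 18 h at 37 °C, then treated with compounds (5–50 µM; reference agents 0.1–40 µM) or 0.1% DMSO. Fixed in 3.7% formaldehyde, permeabilized with 0.1% saponin, and blocked in 3% BSA. Stained 1 h at 37 °C with anti-thioredoxin-1 monoclonal (1/200), then with Alexa-488 anti-mouse IgG plus DAPI for nuclei.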

MCF7 [2] = assay: Growth inhibition of human MCF7 cells after 48 hrs by sulforhodamine B assay; type: functional; conditions: for GI50: MCF7, 48 h
Summary of the method: (§2)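 NCI-style sulforhodamine B assay. HT-29 (5×10³), M21 or MCF-7 (3.5×10³) cells were grown 24 h, then given DMSO-solubilized drug at 100 to 0.7 µM final (DMSO <0.5%) for 48 h. Fixed in cold 10% TCA, stained with 0.1% SRB, read at 585 nm after subtracting a day-0 plate. Inhibition is relative to DMSO controls; GI50 from at least triplicate runs.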

HT-29 = assay: Growth inhibition of human HT29 cells after 48 hrs by sulforhodamine B assay; type: functional; conditions: for GI50: HT-29, 48 h; summary of the method: as §2
M21 [3] = assay: Growth inhibition of human M21 cells after 48 hrs by sulforhodamine B assay; type: functional; conditions: for GI50: M21, 48 h; summary of the method: as §2
M21 [4] = assay: Inhibition of nuclear translocation of thioredoxin 1 in human M21 cells at 5 uM after 18 hrs by immunocytochemistry; type: functional, cell-based; summary of the method: as §1
MCF7 [5] = assay: Cell cycle arrest in human MCF7 cells assessed as G0/G1 phase accumulation at 2 times GI50 after 24 hrs by flow cytometry
MCF7 [6] = assay: Cell cycle arrest in human MCF7 cells assessed as S phase accumulation at 2 times GI50 after 24 hrs by flow cytometry
MCF7 [7] = assay: Cell cycle arrest in human MCF7 cells assessed as G2/M phase accumulation at 2 times GI50 after 24 hrs by flow cytometry
MCF7 [8] = assay: Cell cycle arrest in human MCF7 cells assessed as G2/M phase accumulation at 2 times GI50 after 24 hrs by flow cytometry; type: functional
MCF7 [9] = assay: Cell cycle arrest in human MCF7 cells assessed as S phase accumulation at 2 times GI50 after 24 hrs by flow cytometry; type: functional
MCF7 [10] = assay: Cell cycle arrest in human MCF7 cells assessed as […] phase accumulation at 2 times GI50 after 24 hrs by flow cytometry; type: functional
M21 [11] = assay: Inhibition of nuclear translocation of thioredoxin 1 in human M21 cells at 25 uM after 18 hrs by immunocytochemistry; type: functional, cell-based; summary of the method: as §1

Compound | GI50 (MCF7 [2]) [µM] | GI50 (HT-29) [µM] | Activity (M21 [1]) | GI50 (M21 [3]) [µM] | Activity (M21 [4]) | Activity (MCF7 [5]) [%] | Activity (MCF7 [6]) [%] | Activity (MCF7 [7]) [%] | other results
O=C(NCCCl)NC1c2ccccc2-c2ccccc21 |  |  | Active |  |  |  |  |  | 
c1cc(C2CCCCC2)ccc1NC1=NCCO1 | 17.5 | 12.8 | Active | 17.8 |  | 73 | 16 | 11 | 
Cc1ccc(NC2=NCCO2)cc1 |  |  | inactive |  |  |  |  |  | 
O=C(NCCCl)Nc1ccc(C2CCCCC2)cc1 |  |  | Active |  |  |  |  |  | Activity (MCF7 [8]): 16%; Activity (MCF7 [9]): 13%; Activity (MCF7 [10]): 71%
C1COC(NC2C3CC4CC(C3)CC2C4)=N1 (stereo not given) | 24.1 | 53.4 | Active | 60.7 |  |  |  |  | 
c1cc(NC2=NCCO2)cc(OC2CCCC2)c1 | 62.1 | 52.2 | Active | 76.9 |  | 77 | 17 | 6 | 
O=C(NCCCl)Nc1cccc(OC2CCCCC2)c1 |  |  | Active |  |  |  |  |  | Activity (MCF7 [8]): 8%; Activity (MCF7 [9]): 33%; Activity (MCF7 [10]): 59%
O=C(CCl)NC(=O)Nc1ccc(C2CCCCC2)cc1 | 1.5 | 2.3 |  | 0.9 | Active | 25 | 51 | 24 | 
CCNC(=O)Nc1ccc(C2CCCCC2)cc1 |  |  |  |  |  |  |  |  | Activity (MCF7 [2]): inactive; Activity (HT-29): inactive; Activity (M21 [3]): inactive
Cc1ccc(NC(=O)NCCCl)cc1 |  |  | Active |  |  |  |  |  | 
c1ccc2cc(NC3=NCCO3)ccc2c1 | 4.5 | 2 | Active | 3.5 | Active |  |  |  | 
c1cc(OC2CCCC2)ccc1NC1=NCCO1 | 23.1 | 16.1 | Active | 21.1 |  | 70 | 23 | 7 | 
O=C(CCl)NC(=O)Nc1ccc(OC2CCCCC2)cc1 | 4.7 | 3.1 |  | 5 | Active | 70 | 20 | 10 | 
c1ccc2c(c1)-c1ccccc1C2NC1=NCCO1 |  |  | Active |  |  |  |  |  | 
O=C(CCl)NC(=O)Nc1ccc(OCc2ccccc2)cc1 | 4.6 | 2.6 |  | 5.1 | inactive |  |  |  | 
O=C(CCl)NC(=O)NC1c2ccccc2-c2ccccc21 |  |  |  |  | inactive |  |  |  | 
c1ccc(Oc2ccc(NC3=NCCO3)cc2)cc1 | 3.5 | 2 | inactive | 3.1 | inactive |  |  |  | 

Compound | GI50 (MCF7 [2]) [µM] | GI50 (HT-29) [µM] | Activity (M21 [1]) | GI50 (M21 [3]) [µM] | Activity (M21 [4]) | Activity (MCF7 [5]) [%] | Activity (MCF7 [6]) [%] | Activity (MCF7 [7]) [%] | other results
CCNC(=O)Nc1ccc(OC2CCCCC2)cc1 |  |  |  |  |  |  |  |  | Activity (MCF7 [2]): inactive; Activity (HT-29): inactive; Activity (M21 [3]): inactive
Ic1ccc(NC2=NCCO2)cc1 |  |  |  |  | Active | 14 | 10 | 76 | 
O=C(CCl)NC(=O)Nc1ccc(I)cc1 |  |  |  |  | Active | 68 | 22 | 10 | 
CCNC(=O)Nc1ccc2c(c1)CCC2 |  |  |  |  |  |  |  |  | Activity (MCF7 [2]): inactive; Activity (HT-29): inactive; Activity (M21 [3]): inactive
Cc1ccc(NC(=O)NC(=O)CCl)cc1 |  |  |  |  | Active |  |  |  | 
O=C(NCCCl)Nc1cccc(Oc2ccccc2)c1 |  |  | inactive |  |  |  |  |  | 
c1cc2c(cc1NC1=NCCO1)CCC2 |  |  | Active |  |  |  |  |  | Activity (M21 [11]): Active
O=C(NCCCl)NC1C2CC3CC(C2)CC1C3 (stereo not given) | 11.3 | 50.6 | inactive |  |  |  |  |  | Activity (M21 [3]): inactive
O=C(NCCCl)Nc1cccc(OC2CCCC2)c1 |  |  | Active |  |  |  |  |  | Activity (MCF7 [8]): 12%; Activity (MCF7 [9]): 24%; Activity (MCF7 [10]): 64%
O=C(NCCCl)Nc1ccc2c(c1)CCC2 |  |  |  |  |  |  |  |  | Activity (M21 [11]): Active
CC(C)(C)c1ccc(NC(=O)NC(=O)CCl)cc1 |  |  |  |  | Active | 61 | 20 | 19 | 
CCNC(=O)Nc1cccc(OC2CCCCCC2)c1 |  |  |  |  |  |  |  |  | Activity (MCF7 [2]): inactive; Activity (HT-29): inactive; Activity (M21 [3]): inactive
Cc1ccc(NC(=O)NC(=O)CCl)cc1C |  |  |  |  | inactive |  |  |  | 
CC(C)(C)c1ccc(NC2=NCCO2)cc1 |  |  |  |  | inactive | 15 | 11 | 74 | 
O=C(CCl)NC(=O)Nc1ccc(OC2CCCC2)cc1 | 3.9 | 3.1 |  | 2.9 | Active | 58 | 33 | 9 | 
O=C(CCl)NC(=O)Nc1ccc2c(c1)CCC2 |  |  |  |  | Active |  |  |  | 

More lines, main results first:

GI50 (MCF7 [2]) [µM] | GI50 (HT-29) [µM] | Compound | Activity (M21 [1]) | GI50 (M21 [3]) [µM] | Activity (M21 [4]) | Activity (MCF7 [5]) [%] | Activity (MCF7 [6]) [%] | Activity (MCF7 [7]) [%] | other results
7.6 | 4.9 | O=C(CCl)NC(=O)Nc1ccc2ccccc2c1 |  | 3.7 | inactive |  |  |  | 
7.2 | 6.9 | O=C(CCl)NC(=O)Nc1cccc(OC2CCCCCC2)c1 |  | 4.2 | Active | 58 | 31 | 11 | 
12.2 | 5.5 | c1ccc(Oc2cccc(NC3=NCCO3)c2)cc1 | inactive | 9.6 |  |  |  |  | Activity (M21 [11]): inactive
10.6 | 5.8 | c1ccc(-c2ccc(NC3=NCCO3)cc2)cc1 | Active | 8.8 |  |  |  |  | Activity (M21 [11]): Active
3.6 | 2.3 | O=C(CCl)NC(=O)Nc1ccc(OC2CCCCCC2)cc1 |  | 5 | Active | 59 | 30 | 11 | 
8.1 | 5.2 | O=C(CCl)NC(=O)Nc1cccc(Oc2ccccc2)c1 |  | 5.3 | Active |  |  |  | 
19.1 | 12.6 | c1cc(OC2CCCCC2)ccc1NC1=NCCO1 | Active | 20.8 |  | 82 | 13 | 5 | 
6.2 | 6.5 | O=C(CCl)NC(=O)Nc1cccc(OCc2ccccc2)c1 |  | 4.5 | inactive |  |  |  | 
4.2 | 3.6 | O=C(CCl)NC(=O)Nc1ccc(Oc2ccccc2)cc1 |  | 4.2 | inactive |  |  |  | 
2.6 | 0.8 | c1ccc(COc2cccc(NC3=NCCO3)c2)cc1 |  | 1.5 | inactive |  |  |  | 
6.3 | 3.8 | O=C(CCl)NC(=O)Nc1cccc(OC2CCCCC2)c1 |  | 2.7 | Active | 73 | 20 | 7 | 
79.7 | 37.5 | O=C(NCCCl)Nc1ccc(OCc2ccccc2)cc1 | inactive |  |  |  |  |  | Activity (M21 [3]): inactive
26.8 | 16.6 | c1cc(OC2CCCCCC2)ccc1NC1=NCCO1 | Active | 27.1 |  | 82 | 14 | 4 | 
11.1 | 10.3 | c1ccc(COc2ccc(NC3=NCCO3)cc2)cc1 | Active | 15.9 |  |  |  |  | Activity (M21 [11]): Active
42 | 8.3 | O=C(NCCCl)Nc1ccc(-c2ccccc2)cc1 | Active | 14.5 |  |  |  |  | Activity (M21 [11]): Active
6.2 | 5.1 | O=C(CCl)NC(=O)NC1C2CC3CC(C2)CC1C3 (stereo not given) |  | 3.2 |  |  |  |  | 
6.2 | 3.1 | O=C(CCl)NC(=O)Nc1cccc(OC2CCCC2)c1 |  | 3.5 | Active | 53 | 34 | 13 | 
3.9 | 2.3 | O=C(CCl)NC(=O)Nc1ccc(-c2ccccc2)cc1 |  | 1.4 | Active |  |  |  | 
14.8 | 6.9 | c1cc(NC2=NCCO2)cc(OC2CCCCCC2)c1 | Active | 14.4 |  | 48 | 28 | 24 | Activity (M21 [11]): Active
15.9 | 4.4 | c1cc(NC2=NCCO2)cc(OC2CCCCC2)c1 | Active | 12 |  | 43 | 19 | 38 | Activity (M21 [11]): Active
